Laboratory results reported in ChEMBL document CHEMBL1130090, “Antitumor agents. 174. 2',3',4',5,6,7-Substituted 2-phenyl-1,8-naphthyridin-4-ones: their synthesis, cytotoxicity, and inhibition of tubulin polymerization” (J Med Chem, 1997).

What follows are molecules tested on 786-0 (assay: Concentration which reduced cell growth to 50 % of level against 786-0 renal cancer line). Details: Homo sapiens.
Assay type: functional

Row | SMILES | GI50 [µM]
1 | COc1ccccc1-c1cc(O)c2c(C)ccnc2n1 | 60.3
2 | COc1ccc(-c2cc(O)c3cc(C)cnc3n2)cc1 | 5.13
3 | COc1cccc(-c2cc(O)c3c(C)cc(C)nc3n2)c1 | 0.437
4 | Cc1ccnc2nc(-c3ccc(F)cc3)cc(O)c12 | 33.9
5 | Cc1cc(C)c2c(O)cc(-c3ccc(Cl)cc3)nc2n1 | 21.4
6 | COc1ccc(-c2cc(O)c3c(C)cc(C)nc3n2)cc1 | 58.9

Each molecule was assayed on HCT-116 (assay: Concentration which reduced cell growth to 50 % of level against HCT116 colon cancer cell line). Details: Homo sapiens.
Assay type: functional

Row | SMILES | GI50 [µM]
7 | COc1ccccc1-c1cc(O)c2c(C)ccnc2n1 | 7.59
8 | COc1ccc(-c2cc(O)c3cc(C)cnc3n2)cc1 | 4.17
9 | COc1cccc(-c2cc(O)c3c(C)cc(C)nc3n2)c1 | 0.407
10 | Cc1ccnc2nc(-c3ccc(F)cc3)cc(O)c12 | 16.2
11 | Cc1cc(C)c2c(O)cc(-c3ccc(Cl)cc3)nc2n1 | 14.8
12 | COc1ccc(-c2cc(O)c3c(C)cc(C)nc3n2)cc1 | 36.3

Each molecule was assayed on HL-60 (assay: Concentration which reduced cell growth to 50 % of level against HL-60 (TB) leukemia cell line). Details: Homo sapiens.
Assay type: functional

Row | SMILES | GI50 [µM]
13 | COc1ccccc1-c1cc(O)c2c(C)ccnc2n1 | 20.9
14 | COc1ccc(-c2cc(O)c3cc(C)cnc3n2)cc1 | 2.29
15 | COc1cccc(-c2cc(O)c3c(C)cc(C)nc3n2)c1 | 0.174
16 | Cc1ccnc2nc(-c3ccc(F)cc3)cc(O)c12 | 4.79
17 | Cc1cc(C)c2c(O)cc(-c3ccc(Cl)cc3)nc2n1 | 25.1
18 | COc1ccc(-c2cc(O)c3c(C)cc(C)nc3n2)cc1 | 15.5

These molecules were tested on Tumor Cell line (assay: Cytotoxic effect in human tumor cell lines, tested by the National Cancer Institute). Details: read-out: Average LogGI50 (converted).
Assay type: functional

Row | SMILES | GI50 [µM]
19 | COc1ccccc1-c1cc(O)c2c(C)ccnc2n1 | 2.82
20 | COc1ccc(-c2cc(O)c3cc(C)cnc3n2)cc1 | 6.17
21 | COc1cccc(-c2cc(O)c3c(C)cc(C)nc3n2)c1 | 0.646
22 | Cc1ccnc2nc(-c3ccc(F)cc3)cc(O)c12 | 38
23 | Cc1cc(C)c2c(O)cc(-c3ccc(Cl)cc3)nc2n1 | 19.5
24 | COc1ccc(-c2cc(O)c3c(C)cc(C)nc3n2)cc1 | 33.1

Each molecule was assayed on MDA-N (assay: Concentration which reduced cell growth to 50 % of level against MDA-N breast cancer line). Details: Homo sapiens.
Assay type: functional

Row | SMILES | GI50 [µM]
25 | COc1ccccc1-c1cc(O)c2c(C)ccnc2n1 | 8.32
26 | COc1ccc(-c2cc(O)c3cc(C)cnc3n2)cc1 | 1.7
27 | COc1cccc(-c2cc(O)c3c(C)cc(C)nc3n2)c1 | < 0.01
28 | Cc1ccnc2nc(-c3ccc(F)cc3)cc(O)c12 | 3.55
29 | Cc1cc(C)c2c(O)cc(-c3ccc(Cl)cc3)nc2n1 | 3.63
30 | COc1ccc(-c2cc(O)c3c(C)cc(C)nc3n2)cc1 | 33.1

These molecules were tested on MDA-MB-435 (assay: Concentration which reduced cell growth to 50 % of level against MDA-MB-435 breast cancer line). Details: Homo sapiens.
Assay type: functional

Row | SMILES | GI50 [µM]
31 | COc1ccccc1-c1cc(O)c2c(C)ccnc2n1 | 6.46
32 | COc1ccc(-c2cc(O)c3cc(C)cnc3n2)cc1 | 1.82
33 | COc1cccc(-c2cc(O)c3c(C)cc(C)nc3n2)c1 | < 0.01
34 | Cc1ccnc2nc(-c3ccc(F)cc3)cc(O)c12 | 2.88
35 | Cc1cc(C)c2c(O)cc(-c3ccc(Cl)cc3)nc2n1 | 4.07
36 | COc1ccc(-c2cc(O)c3c(C)cc(C)nc3n2)cc1 | 28.8

What follows are molecules tested on NCI-H460 (assay: compound was tested for concentration which reduced cell growth to 50 % of level against NCI-H460 non -small-cell lung cancer cell line). Details: Homo sapiens.
Assay type: functional

Row | SMILES | GI50 [µM]
37 | COc1ccccc1-c1cc(O)c2c(C)ccnc2n1 | 24
38 | COc1ccc(-c2cc(O)c3cc(C)cnc3n2)cc1 | 4.07
39 | COc1cccc(-c2cc(O)c3c(C)cc(C)nc3n2)c1 | 0.447
40 | Cc1ccnc2nc(-c3ccc(F)cc3)cc(O)c12 | 32.4
41 | Cc1cc(C)c2c(O)cc(-c3ccc(Cl)cc3)nc2n1 | 22.4
42 | COc1ccc(-c2cc(O)c3c(C)cc(C)nc3n2)cc1 | 40.7

Each molecule was assayed on OVCAR-3 (assay: Concentration which reduced cell growth to 50 % of level against OVCAR-3 ovarian cancer line). Details: Homo sapiens.
Assay type: functional

Row | SMILES | GI50 [µM]
43 | COc1ccccc1-c1cc(O)c2c(C)ccnc2n1 | 12.9
44 | COc1ccc(-c2cc(O)c3cc(C)cnc3n2)cc1 | 2.95
45 | COc1cccc(-c2cc(O)c3c(C)cc(C)nc3n2)c1 | 0.251
46 | Cc1ccnc2nc(-c3ccc(F)cc3)cc(O)c12 | 56.2
47 | Cc1cc(C)c2c(O)cc(-c3ccc(Cl)cc3)nc2n1 | 18.2
48 | COc1ccc(-c2cc(O)c3c(C)cc(C)nc3n2)cc1 | 32.4

What follows are molecules tested on PC-3 (assay: Concentration which reduced cell growth to 50 % of level against PC-3 prostate cancer line). Details: Homo sapiens.
Assay type: functional

Row | SMILES | GI50 [µM]
49 | COc1ccccc1-c1cc(O)c2c(C)ccnc2n1 | 20.9
50 | COc1ccc(-c2cc(O)c3cc(C)cnc3n2)cc1 | 5.37
51 | COc1cccc(-c2cc(O)c3c(C)cc(C)nc3n2)c1 | 0.309
52 | Cc1ccnc2nc(-c3ccc(F)cc3)cc(O)c12 | 51.3
53 | Cc1cc(C)c2c(O)cc(-c3ccc(Cl)cc3)nc2n1 | 6.31
54 | COc1ccc(-c2cc(O)c3c(C)cc(C)nc3n2)cc1 | 24

The molecules below were run on SF-295 (assay: Concentration which reduced cell growth to 50 % of level against SF-295 CNS cancer line). Details: Homo sapiens.
Assay type: functional

Row | SMILES | GI50 [µM]
55 | COc1ccccc1-c1cc(O)c2c(C)ccnc2n1 | 23.4
56 | COc1ccc(-c2cc(O)c3cc(C)cnc3n2)cc1 | 5.25
57 | COc1cccc(-c2cc(O)c3c(C)cc(C)nc3n2)c1 | 0.417
58 | Cc1ccnc2nc(-c3ccc(F)cc3)cc(O)c12 | 79.4
59 | Cc1cc(C)c2c(O)cc(-c3ccc(Cl)cc3)nc2n1 | 16.2
60 | COc1ccc(-c2cc(O)c3c(C)cc(C)nc3n2)cc1 | 42.7

The molecules below were run on SK-MEL-5 (assay: Concentration which reduced cell growth to 50 % of level against SK-MEL-5 melanoma cell line). Details: Homo sapiens.
Assay type: functional

Row | SMILES | GI50 [µM]
61 | COc1ccccc1-c1cc(O)c2c(C)ccnc2n1 | 22.4
62 | COc1ccc(-c2cc(O)c3cc(C)cnc3n2)cc1 | 3.72
63 | COc1cccc(-c2cc(O)c3c(C)cc(C)nc3n2)c1 | 0.288
64 | Cc1ccnc2nc(-c3ccc(F)cc3)cc(O)c12 | 16.2
65 | Cc1cc(C)c2c(O)cc(-c3ccc(Cl)cc3)nc2n1 | 14.1
66 | COc1ccc(-c2cc(O)c3c(C)cc(C)nc3n2)cc1 | 17.8

These molecules were tested on U-251 (assay: Concentration which reduced cell growth to 50 % of U251 cancer line). Details: Homo sapiens.
Assay type: functional

Row | SMILES | GI50 [µM]
67 | COc1ccccc1-c1cc(O)c2c(C)ccnc2n1 | 35.5
68 | COc1ccc(-c2cc(O)c3cc(C)cnc3n2)cc1 | 4.17
69 | COc1cccc(-c2cc(O)c3c(C)cc(C)nc3n2)c1 | 0.17
70 | Cc1ccnc2nc(-c3ccc(F)cc3)cc(O)c12 | 36.3
71 | Cc1cc(C)c2c(O)cc(-c3ccc(Cl)cc3)nc2n1 | 30.2
72 | COc1ccc(-c2cc(O)c3c(C)cc(C)nc3n2)cc1 | 91.2

The molecules below were run against Tubulin alpha chain (Sus scrofa) (UniProt P02550) (assay: Inhibition of colchicine binding and evaluated only when polymerization IC50 <=1 uM). Details: not given.
Chain of Tubulin alpha chain (Sus scrofa) (P02550 whole entry, looked up): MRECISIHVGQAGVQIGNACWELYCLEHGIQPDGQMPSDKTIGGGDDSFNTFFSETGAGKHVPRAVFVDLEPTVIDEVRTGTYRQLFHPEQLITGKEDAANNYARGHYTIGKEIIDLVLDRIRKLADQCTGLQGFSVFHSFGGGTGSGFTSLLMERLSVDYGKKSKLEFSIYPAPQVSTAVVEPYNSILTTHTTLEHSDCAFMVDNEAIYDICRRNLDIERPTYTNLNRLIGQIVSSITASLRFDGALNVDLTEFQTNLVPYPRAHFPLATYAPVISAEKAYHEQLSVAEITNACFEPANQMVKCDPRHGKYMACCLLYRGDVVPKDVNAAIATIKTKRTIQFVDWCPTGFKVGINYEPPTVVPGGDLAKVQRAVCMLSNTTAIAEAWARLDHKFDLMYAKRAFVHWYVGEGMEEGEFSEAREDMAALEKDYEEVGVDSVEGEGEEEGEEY
Assay type: functional
Method in brief: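 Electrophoretically homogeneous bovine brain tubulin (1.0 µM) incubated 20 min at 37 °C with 5.0 µM [3H]colchicine and 5.0 µM inhibitor in 1.0 M monosodium glutamate (pH 6.6), 1 mM MgCl2, 0.1 mM GTP, 5% (v/v) DMSO. Mixtures filtered through two stacked DEAE-cellulose filters and washed with water. Bound radioactivity counted by liquid scintillation.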

Row | SMILES | inhibition [%]
73 | COc1cccc(-c2cc(O)c3c(C)cc(C)nc3n2)c1 | 22

The molecules below were run against Tubulin beta chain (Bos taurus, UniProt Q6B856) (assay: Inhibition of bovine tubulin polymerization). Details: not given.
Chain of Tubulin beta chain (Q6B856 whole entry): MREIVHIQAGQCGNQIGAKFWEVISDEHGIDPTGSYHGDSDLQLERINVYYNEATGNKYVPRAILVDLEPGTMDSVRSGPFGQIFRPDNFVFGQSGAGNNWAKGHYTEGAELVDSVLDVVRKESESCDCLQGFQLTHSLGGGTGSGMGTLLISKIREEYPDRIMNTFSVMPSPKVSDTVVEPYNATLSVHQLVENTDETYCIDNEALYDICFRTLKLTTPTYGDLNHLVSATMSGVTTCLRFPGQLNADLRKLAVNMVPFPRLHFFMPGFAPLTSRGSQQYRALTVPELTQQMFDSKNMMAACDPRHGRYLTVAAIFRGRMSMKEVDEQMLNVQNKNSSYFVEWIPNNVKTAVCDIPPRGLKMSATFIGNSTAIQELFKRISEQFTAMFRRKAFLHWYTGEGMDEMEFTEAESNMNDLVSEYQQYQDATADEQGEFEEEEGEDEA
Assay type: functional

Row | SMILES | IC50 [µM]
74 | COc1ccccc1-c1cc(O)c2c(C)ccnc2n1 | 20
75 | COc1ccc(-c2cc(O)c3cc(C)cnc3n2)cc1 | 7.7
76 | COc1cccc(-c2cc(O)c3c(C)cc(C)nc3n2)c1 | 0.88
77 | Cc1ccnc2nc(-c3ccc(F)cc3)cc(O)c12 | 18
78 | Cc1cc(C)c2c(O)cc(-c3ccc(Cl)cc3)nc2n1 | 32
79 | COc1ccc(-c2cc(O)c3c(C)cc(C)nc3n2)cc1 | > 40
